Assay results pooled from the literature.
FAAH: Fatty-acid amide hydrolase 1 (FAAH, Homo sapiens, UniProt O00519)
CCKBR: Gastrin/cholecystokinin type B receptor (CCKBR, Homo sapiens, UniProt P32239)
HTR2C: 5-hydroxytryptamine receptor 2C (HTR2C, Homo sapiens, UniProt P28335)
MTNR1A: Melatonin receptor type 1A (MTNR1A, Homo sapiens, UniProt P48039)
MMP3: Stromelysin-1 (MMP3, Homo sapiens, UniProt P08254)

| Structure (SMILES) | target | test | setting | inhibition [%] |
| --- | --- | --- | --- | --- |
| Cn1cc(-c2cccc(N3CCc4c(sc5c4CC(C)(C)C5)C3=O)c2CO)cc(Nc2ccncn2)c1=O | Mitogen-activated protein kinase kinase kinase 8 (MAP3K8, Homo sapiens, UniProt P41279) | enzyme activity, inhibitor | 1 µM | 16 |
| CN(C(=O)Oc1nsnc1N1CCCCC1)c1cccc(-c2ccccc2)c1 | FAAH | enzyme activity, inhibitor | 10 µM, cell membranes | 13 |
| c1ccc(C(NCCNC(c2ccccc2)c2ccccc2)c2ccccc2)cc1 | CCKBR | cell-free assay | 10 µM | 33 |
| CN(C(=O)Oc1nsnc1N1CCCCC1)c1ccc([N+](=O)[O-])cc1 | FAAH | enzyme activity, inhibitor | 10 µM, cell membranes | 19 |
| c1ccc(OCc2cc(OC[C@@H]3CCN3)on2)cc1 | Sigma intracellular receptor 2 (Tmem97, Rattus norvegicus, UniProt Q5U3Y7) | ligand displacement, radioligand | 10 µM | < 50 |
| COc1cc(Nc2ncc(F)c(Nc3ccc4c(n3)NC(=O)C(C)(C)O4)n2)cc(OC)c1OC | Serine/threonine-protein kinase ULK3 (ULK3, Homo sapiens, UniProt Q6PHR2) | binding | 10 µM | 100 |
| CCOC(=O)c1ccc(OC(=O)CCCCCNC(=N)N)cc1 | Ubiquitin carboxyl-terminal hydrolase 10 (USP10, Homo sapiens, UniProt Q14694) | enzyme activity, inhibitor | 10 µM | 3 |
| COc1ccc(S(=O)(=O)N2CCCCC2)cc1C | B1 bradykinin receptor (BDKRB1, Homo sapiens, UniProt P46663) | ligand displacement, radioligand | 10 µM | < 30 |
| COCCN(CCOC)C(=O)[C@@]12C[C@@H]1[C@@H](n1cnc3c(N)nc(Cl)nc31)[C@H](O)[C@@H]2O | HTR2C | ligand displacement, radioligand | 10 µM | 12 |
| C#Cc1n[nH]c2c(-c3cn([C@@H](C)c4ccccc4)c(=O)[nH]c3=O)cc(F)cc12 | Aurora kinase C (AURKC, Homo sapiens, UniProt Q9UQB9) | enzyme activity, inhibitor | 0.1 µM | -1.2 |
| CC(C)Cn1cnc2c(N)nc3ccccc3c21 | MTNR1A | ligand displacement, radioligand | 10 µM | 32 |
| Cc1ncc(C)n2nc(/C=C/c3nc(N4CCCC4)cc(N4CCOCC4)n3)nc12 | CCKBR | cell-free assay | 10 µM | -16 |
| CN(C)C(=O)COC(=O)Cc1ccc(OC(=O)c2ccc(NC(=N)N)cc2)cc1 | MMP3 | enzyme activity, inhibitor | 10 µM | 27 |
| CN(CCN1CCC(OC(=O)Nc2ccccc2-c2ccccc2)CC1)C(=O)c1ccc(CN2CCC(C(N)=O)CC2)cc1 | CCKBR | ligand displacement, radioligand | 1 µM | -9 |
| COc1ccc(S(=O)(=O)N(CC(=O)NO)CC(C)C)cc1 | MMP3 | enzyme activity, inhibitor | 10 nM | 20 |
| COc1ccccc1N(C)C(=O)Oc1nsnc1N1CCCCC1 | FAAH | enzyme activity, inhibitor | 10 µM, cell membranes | 18 |

| Structure (SMILES) | target | test | setting | inhibition [%] |
| --- | --- | --- | --- | --- |
| C[C@H](C(=O)N[C@H]1COc2ccccc2[C@@H]1S(C)(=O)=O)c1ccc(F)cc1 | Prostaglandin G/H synthase 1 (PTGS1, Homo sapiens, UniProt P23219) | enzyme activity, inhibitor | 10 µM | -24 |
| O=C(Nc1cccnn1)N1CCN([C@@H]2CCOc3cc(C(F)(F)F)ccc32)CC1 | MTNR1A | ligand displacement | 20 µM | 16 |
| COc1cccc(N(C)C(=O)Oc2nsnc2N2CCCCC2)c1 | FAAH | enzyme activity, inhibitor | 10 µM, cell membranes | 17 |
| N=C(N)c1ccc2cc(OC(=O)c3ccc(N=C(N)N)cc3)ccc2c1 | MMP3 | enzyme activity, inhibitor | 10 µM | 0 |
| CCCCc1ccc(C(=O)O)nc1 | MMP3 | enzyme activity, inhibitor | 1 mM, pH 6 | > 80 |
| C[C@@H](O)[C@H](N)C(=O)N1CCC[C@H]1C(=O)N1CCC[C@H]1C(=O)N[C@H](C(N)=O)[C@@H](C)O | FAAH | enzyme activity, inhibitor | 30 µM | -15 |
| O=C(Cc1c[nH]c2cc(Cl)ccc12)N1CCC(n2ccnc2)CC1 | Trypanothione synthetase (Trypanosoma cruzi, UniProt Q9GT49) | enzyme activity, inhibitor, absorbance | 25 µM | 6.2 |
| CN(C(=O)Oc1nsnc1N1CCCCC1)C1CCCCCCC1 | FAAH | enzyme activity, inhibitor | 10 µM, cell membranes | 13 |
| C#Cc1n[nH]c2c(-c3cn(C(C)c4ccccn4)c(=O)[nH]c3=O)cc(F)cc12 (centres unmarked) | Rho-associated protein kinase 1 (ROCK1, Homo sapiens, UniProt Q13464) | enzyme activity, inhibitor | 1 µM | -2.6 |
| Cn1cc(-c2cc(F)cc(N3CCn4c(cc5c4CCCC5)C3=O)c2CO)cc(Nc2ccc(N3CCN(C4COC4)CC3)cn2)c1=O | Aurora kinase A (AURKA, Homo sapiens, UniProt O14965) | enzyme activity, inhibitor | 0.1 µM | 10 |
| Cc1cc(C)c(N(C)C(=O)Oc2nsnc2N2CCCCC2)c(C)c1 | FAAH | enzyme activity, inhibitor | 10 µM, cell membranes | 7 |
| COCc1c(-c2cc3cc(C)cc(OC)c3s2)c2c(N)ncnn2c1CN1CCNC(=O)C1 | Tyrosine-protein kinase receptor Tie-1 (TIE1, Homo sapiens, UniProt P35590) | cell-free assay, competition with immobilised ligand | 1 µM | 83 |
| CN(C(=O)Oc1nsnc1N1CCCCC1)C1CCCCCC1 | FAAH | enzyme activity, inhibitor | 10 µM, cell membranes | 21 |
| COc1cc2c3c(c1OC)-c1cc4c(cc1CC3N(C)CC2)OCO4 (racemic) | HTR2C | ligand displacement, radioligand | 10 µM | 103 |
| CN(C(=O)Oc1nsnc1N1CCCCC1)c1cccc([N+](=O)[O-])c1 | FAAH | enzyme activity, inhibitor | 10 µM, cell membranes | 11 |
| CC(C)N1CCC[C@H]1CNC(=O)c1cn(C2CCCC2)c(=O)c2c1c1ccccc1n2C | MTNR1A | ligand displacement, radioligand | 10 µM | 37 |
